{"source": "ChEMBL document CHEMBL2034936", "about": "“Discovery and extensive in vitro evaluations of NK-HDAC-1: a chiral histone deacetylase inhibitor as a promising lead” (J Med Chem, 2012)", "key": {"[1]": {"target": "T1, Histone deacetylase (Homo sapiens) (UniProt Q13547+O15379+Q9UBN7+Q92769+Q9UQL6+Q8WUI4+Q9BY41+Q96DB2+P56524+Q9UKV0+Q969S8)", "experiment": "Inhibition of HDAC in human MDA-MB-231 cells assessed as stimulation of histone H3 acetylation at 5 uM incubated for 24 hrs by Western blot", "type": "cell-based", "method_in_brief": "(§1)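 MDA-MB-231 cells in 35-mm dishes, dosed 24 h at graded concentrations, then trypsinized and PBS-washed. Lysed in RIPA (50 mM Tris-HCl pH 7.5, protease and phosphatase inhibitors) for 30 min at 4 °C, then cleared at 12,000g. Lysate, 60 μg protein by BCA, run on SDS-PAGE and PVDF. Blotted with anti-acetyl-histone H3 and HRP anti-rabbit, read by ECL.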"}, "[2]": {"target": "T1, Histone deacetylase (Homo sapiens)", "experiment": "Inhibition of HDAC in human MDA-MB-231 cells assessed as stimulation of histone H3 acetylation at 0.1 uM incubated for 24 hrs by Western blot", "type": "cell-based", "method_in_brief": "as §1"}, "HL-60(TB)": {"test_system": "HL-60(TB)", "experiment": "cells", "type": "functional", "settings": "Homo sapiens, HL-60, 72 h"}, "K562": {"test_system": "K562", "experiment": "cells", "type": "functional", "settings": "Homo sapiens, K562, 72 h"}, "A549": {"test_system": "A549", "experiment": "cells", "type": "functional", "settings": "Homo sapiens, A549, 72 h"}, "EKVX": {"test_system": "EKVX", "experiment": "cells", "type": "functional", "settings": "Homo sapiens, 72 h"}, "NCI-H226": {"test_system": "NCI-H226", "experiment": "cells", "type": "functional", "settings": "Homo sapiens, NCI-H226, 72 h"}, "NCI-H23": {"test_system": "NCI-H23", "experiment": "cells", "type": "functional", "settings": "Homo sapiens, NCI-H23, 72 h"}, "NCI-H322M": {"test_system": "NCI-H322M", "experiment": "Growth inhibition of human NCI-H322M cells after 72 hrs by MTS assay", "type": "functional"}, "NCI-H460": {"test_system": "NCI-H460", "experiment": "Growth inhibition of human NCI-H460 cells after 72 hrs by MTS assay", "type": "functional", "settings": "NCI-H460, 72 h"}, "COLO 205": {"test_system": "COLO 205", "experiment": "Growth inhibition of human COLO205 cells after 72 hrs by MTS assay", "type": "functional", "settings": "COLO 205, 72 h"}, "HCT-116": {"test_system": "HCT-116", "experiment": "Growth inhibition of human HCT116 cells after 72 hrs by MTS assay", "type": "functional", "settings": "HCT-116, 72 h"}, "HCT-15": {"test_system": "HCT-15", "experiment": "cells", "type": "functional", "settings": "Homo sapiens, HCT-15, 72 h"}, "HT-29": {"test_system": "HT-29", "experiment": "Growth inhibition of human HT-29 cells after 72 hrs by MTS assay", "type": "functional", "settings": "HT-29, 72 h"}, "SW-620": {"test_system": "SW-620", "experiment": "cells", "type": "functional", "settings": "Homo sapiens, SW-620, 72 h"}, "OVCAR-3": {"test_system": "OVCAR-3", "experiment": "cells", "type": "functional", "settings": "Homo sapiens, OVCAR-3, 72 h"}, "OVCAR-4": {"test_system": "OVCAR-4", "experiment": "cells", "type": "functional", "settings": "Homo sapiens, OVCAR-4, 72 h"}, "OVCAR-5": {"test_system": "OVCAR-5", "experiment": "Growth inhibition of human OVCAR5 cells after 72 hrs by MTS assay", "type": "functional", "settings": "OVCAR-5, 72 h"}, "OVCAR-8": {"test_system": "OVCAR-8", "experiment": "cells", "type": "functional", "settings": "Homo sapiens, OVCAR-8, 72 h"}, "cells [3]": {"experiment": "cells", "type": "functional", "settings": "Homo sapiens, NCI/ADR-RES, 72 h"}, "PC-3": {"test_system": "PC-3", "experiment": "cells", "type": "functional", "settings": "Homo sapiens, PC-3, 72 h"}, "DU-145": {"test_system": "DU-145", "experiment": "cells", "type": "functional", "settings": "Homo sapiens, DU-145, 72 h"}, "SF-268": {"test_system": "SF-268", "experiment": "cells", "type": "functional", "settings": "Homo sapiens, SF-268, 72 h"}, "SF-539": {"test_system": "SF-539", "experiment": "cells", "type": "functional", "settings": "Homo sapiens, SF-539, 72 h"}, "SNB-75": {"test_system": "SNB-75", "experiment": "Growth inhibition of human SNB75 cells after 72 hrs by MTS assay", "type": "functional", "settings": "SNB-75, 72 h"}, "U-251": {"test_system": "U-251", "experiment": "cells", "type": "functional", "settings": "Homo sapiens, U-251, 72 h"}, "LOX IMVI": {"test_system": "LOX IMVI", "experiment": "cells", "type": "functional", "settings": "Homo sapiens, 72 h"}, "Malme-3M": {"test_system": "Malme-3M", "experiment": "cells", "type": "functional", "settings": "Homo sapiens, 72 h"}, "M14": {"test_system": "M14", "experiment": "cells", "type": "functional", "settings": "Homo sapiens, M14, 72 h"}, "SK-MEL-2": {"test_system": "SK-MEL-2", "experiment": "cells", "type": "functional", "settings": "Homo sapiens, SK-MEL-2, 72 h"}, "UACC-62": {"test_system": "UACC-62", "experiment": "Growth inhibition of human UACC62 cells after 72 hrs by MTS assay", "type": "functional", "settings": "UACC-62, 72 h"}, "ACHN": {"test_system": "ACHN", "experiment": "cells", "type": "functional", "settings": "Homo sapiens, 72 h"}, "SN12C": {"test_system": "SN12C", "experiment": "cells", "type": "functional", "settings": "Homo sapiens, 72 h"}, "TK-10": {"test_system": "TK-10", "experiment": "cells", "type": "functional", "settings": "Homo sapiens, TK-10, 72 h"}, "UO-31": {"test_system": "UO-31", "experiment": "cells", "type": "functional", "settings": "Homo sapiens, UO-31, 72 h"}, "MDA-MB-468": {"test_system": "MDA-MB-468", "experiment": "cells", "type": "functional", "settings": "Homo sapiens, MDA-MB-468, 72 h"}, "cells [4]": {"experiment": "cells", "type": "functional", "settings": "Homo sapiens, Hs-578T, 72 h"}, "BT-549": {"test_system": "BT-549", "experiment": "cells", "type": "functional", "settings": "Homo sapiens, BT-549, 72 h"}, "T47D": {"test_system": "T47D", "experiment": "cells", "type": "functional", "settings": "Homo sapiens, 72 h"}, "MDA-MB-231": {"test_system": "MDA-MB-231", "experiment": "cells", "type": "functional", "settings": "Homo sapiens, MDA-MB-231, 72 h"}, "MCF7": {"test_system": "MCF7", "experiment": "cells", "type": "functional", "settings": "Homo sapiens, MCF7, 48 h"}, "[5]": {"experiment": "Lipophilicity, log D of the compound in pH 7.4 PBS buffer", "type": "physicochemical"}, "[6]": {"experiment": "Half life in artificial gastric fluid", "type": "physicochemical"}, "[7]": {"experiment": "Half life in artificial intestinal fluid", "type": "physicochemical"}, "Cytochrome P450 3A4": {"target": "Cytochrome P450 3A4 (Homo sapiens, UniProt P08684)", "sequence (P08684 whole entry)": "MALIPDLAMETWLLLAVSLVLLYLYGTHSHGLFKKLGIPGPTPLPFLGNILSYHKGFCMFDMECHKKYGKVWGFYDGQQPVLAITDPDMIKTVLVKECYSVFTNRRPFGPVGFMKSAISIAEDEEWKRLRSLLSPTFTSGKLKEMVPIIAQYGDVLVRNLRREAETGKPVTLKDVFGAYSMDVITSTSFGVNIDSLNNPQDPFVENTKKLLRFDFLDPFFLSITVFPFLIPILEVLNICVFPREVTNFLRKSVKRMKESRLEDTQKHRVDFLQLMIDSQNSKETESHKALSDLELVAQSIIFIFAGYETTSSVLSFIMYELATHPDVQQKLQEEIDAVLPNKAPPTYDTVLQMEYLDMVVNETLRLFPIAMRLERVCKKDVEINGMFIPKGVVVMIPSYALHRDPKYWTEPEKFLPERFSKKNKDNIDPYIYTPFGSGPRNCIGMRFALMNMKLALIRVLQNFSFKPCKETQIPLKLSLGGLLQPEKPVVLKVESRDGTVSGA", "experiment": "Inhibition of human CYP3A4", "type": "ADME"}, "[8]": {"experiment": "Apparent permeability from basolateral to apical side in human Caco2 cells at 10 uM", "type": "ADME, cell-based", "settings": "Caco-2", "method_in_brief": "(§2)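 Caco-2 monolayers, test compound at 10 μM. Apparent permeability measured in both directions, apical to basolateral and basolateral to apical. Efflux ratio = P_app B to A / P_app A to B. Run by a contract lab following published methods. Mean of three independent triplicate experiments.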"}, "[9]": {"experiment": "Apparent permeability from apical to basolateral side in human Caco2 cells at 10 uM", "type": "ADME, cell-based", "settings": "Caco-2", "method_in_brief": "as §2"}, "[10]": {"experiment": "Efflux ratio, ratio of apparent permeability from basolateral to apical side over apparent permeability from apical to basolateral side in human Caco2 cells at 10 uM", "type": "ADME, cell-based", "settings": "Caco-2", "method_in_brief": "as §2"}}, "note": "The source made the active and inactive calls. The calls are words filed in the database; no cut-off is given here."}
{"smiles": "CC(C)[C@@H](c1nc2ccccc2o1)n1cc(/C=C/C(=O)NO)nn1", "values": [{"measurement": "histone H3 acetylation activity (active/not active)", "setting": "[1]", "value": "Active"}, {"measurement": "inhibition", "setting": "[2]", "value": "Active"}, {"measurement": "GI50", "setting": "HL-60(TB)", "value": 190, "unit": "nM"}, {"measurement": "GI50", "setting": "K562", "value": 88, "unit": "nM"}, {"measurement": "GI50", "setting": "A549", "value": 160, "unit": "nM"}, {"measurement": "GI50", "setting": "EKVX", "value": 240, "unit": "nM"}, {"measurement": "GI50", "setting": "NCI-H226", "value": 540, "unit": "nM"}, {"measurement": "GI50", "setting": "NCI-H23", "value": 140, "unit": "nM"}, {"measurement": "GI50", "setting": "NCI-H322M", "value": 140, "unit": "nM"}, {"measurement": "GI50", "setting": "NCI-H460", "value": 150, "unit": "nM"}, {"measurement": "GI50", "setting": "COLO 205", "value": 140, "unit": "nM"}, {"measurement": "GI50", "setting": "HCT-116", "value": 38, "unit": "nM"}, {"measurement": "GI50", "setting": "HCT-15", "value": 470, "unit": "nM"}, {"measurement": "GI50", "setting": "HT-29", "value": 79, "unit": "nM"}, {"measurement": "GI50", "setting": "SW-620", "value": 130, "unit": "nM"}, {"measurement": "GI50", "setting": "OVCAR-3", "value": 220, "unit": "nM"}, {"measurement": "GI50", "setting": "OVCAR-4", "value": 700, "unit": "nM"}, {"measurement": "GI50", "setting": "OVCAR-5", "value": 140, "unit": "nM"}, {"measurement": "GI50", "setting": "OVCAR-8", "value": 84, "unit": "nM"}, {"measurement": "GI50", "setting": "cells [3]", "value": 27, "unit": "nM"}, {"measurement": "GI50", "setting": "PC-3", "value": 120, "unit": "nM"}, {"measurement": "GI50", "setting": "DU-145", "value": 160, "unit": "nM"}, {"measurement": "GI50", "setting": "SF-268", "value": 330, "unit": "nM"}, {"measurement": "GI50", "setting": "SF-539", "value": 240, "unit": "nM"}, {"measurement": "GI50", "setting": "SNB-75", "value": 250, "unit": "nM"}, {"measurement": "GI50", "setting": "U-251", "value": 180, "unit": "nM"}, {"measurement": "GI50", "setting": "LOX IMVI", "value": 44, "unit": "nM"}, {"measurement": "GI50", "setting": "Malme-3M", "value": 16, "unit": "nM"}, {"measurement": "GI50", "setting": "M14", "value": 180, "unit": "nM"}, {"measurement": "GI50", "setting": "SK-MEL-2", "value": 87, "unit": "nM"}, {"measurement": "GI50", "setting": "UACC-62", "value": 140, "unit": "nM"}, {"measurement": "GI50", "setting": "ACHN", "value": 210, "unit": "nM"}, {"measurement": "GI50", "setting": "SN12C", "value": 360, "unit": "nM"}, {"measurement": "GI50", "setting": "TK-10", "value": 44, "unit": "nM"}, {"measurement": "GI50", "setting": "UO-31", "value": 60, "unit": "nM"}, {"measurement": "GI50", "setting": "MDA-MB-468", "value": 150, "unit": "nM"}, {"measurement": "GI50", "setting": "cells [4]", "value": 580, "unit": "nM"}, {"measurement": "GI50", "setting": "BT-549", "value": 52, "unit": "nM"}, {"measurement": "GI50", "setting": "T47D", "value": 51, "unit": "nM"}, {"measurement": "GI50", "setting": "MDA-MB-231", "value": 520, "unit": "nM"}, {"measurement": "GI50", "setting": "MCF7", "value": 180, "unit": "nM"}, {"measurement": "logD", "setting": "[5]", "value": 2}, {"measurement": "half-life", "setting": "[6]", "value": 9.4, "unit": "h"}, {"measurement": "half-life", "setting": "[7]", "value": "> 24", "unit": "h"}, {"measurement": "INH", "setting": "Cytochrome P450 3A4", "value": 31.9, "unit": "µM"}, {"measurement": "Papp B→A at 10 µM", "setting": "[8]", "value": 7.61, "unit": "×10⁻⁶ cm/s"}, {"measurement": "Papp A→B at 10 µM", "setting": "[9]", "value": 6.61, "unit": "×10⁻⁶ cm/s"}, {"measurement": "efflux ratio at 10 µM", "setting": "[10]", "value": 1.15}]}
